Assay results published in ChEMBL document CHEMBL1131510, “An endogenous sleep-inducing compound is a novel competitive inhibitor of fatty acid amide hydrolase” (Bioorg Med Chem Lett, 1998).

Key:
[1] = target: T1, Fatty-acid amide hydrolase 1 (Homo sapiens, UniProt O00519); assay: Concentration required to inhibit Fatty-acid amide hydrolase (FAAH) at pH 7.0
T1 sequence (O00519 whole entry): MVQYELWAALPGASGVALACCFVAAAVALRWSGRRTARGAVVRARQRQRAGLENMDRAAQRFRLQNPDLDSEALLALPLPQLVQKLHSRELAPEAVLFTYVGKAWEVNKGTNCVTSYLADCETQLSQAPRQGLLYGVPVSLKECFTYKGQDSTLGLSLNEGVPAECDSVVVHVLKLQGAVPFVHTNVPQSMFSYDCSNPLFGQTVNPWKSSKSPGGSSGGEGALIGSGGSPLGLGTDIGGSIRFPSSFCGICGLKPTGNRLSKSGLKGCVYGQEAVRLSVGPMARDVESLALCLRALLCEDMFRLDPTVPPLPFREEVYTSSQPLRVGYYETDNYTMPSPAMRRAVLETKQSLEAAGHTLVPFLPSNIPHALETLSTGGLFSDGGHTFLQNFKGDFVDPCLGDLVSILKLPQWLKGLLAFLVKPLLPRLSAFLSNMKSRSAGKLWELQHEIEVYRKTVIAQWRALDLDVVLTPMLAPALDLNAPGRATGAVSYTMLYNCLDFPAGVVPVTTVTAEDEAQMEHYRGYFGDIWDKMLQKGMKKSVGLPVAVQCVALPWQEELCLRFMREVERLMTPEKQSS
Outline: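 FAAH from solubilized liver plasma membrane extract, assayed at 20-22 °C at pH 7.0. Per the general assay footnote, the reaction buffer contained Tris, EDTA, glycerol and Triton X-100. Read-out was ¹⁴C-oleamide hydrolysis to oleic acid, followed by extraction, TLC separation and scintillation counting. Reaction time courses ran 10 min to 1 h. Only IC50 values are reported at this pH.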

[2] = target: T1, Fatty-acid amide hydrolase 1; assay: Inhibitory concentration against Fatty-acid amide hydrolase (FAAH) at pH 9.0
Outline: (§1)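 Hydrolysis of ¹⁴C-oleamide to oleic acid was followed over 30 s to 15 min. Product was extracted, separated by TLC and quantified by scintillation counting.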

[3] = target: T1, Fatty-acid amide hydrolase 1; assay: Compound was tested for inhibitory potency against Fatty-acid amide hydrolase (FAAH) at pH 9.0; outline: as §1
[4] = target: T1, Fatty-acid amide hydrolase 1; assay: Concentration required to inhibit fatty acid amide hydrolase (FAAH) at pH 7.0
Outline: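 Performed at pH 7.0 with solubilized liver plasma membrane extract as the FAAH source. ¹⁴C-oleamide breakdown to oleic acid was measured by extraction, TLC separation and scintillation counting. Reaction progress was monitored from 10 min to 1 h, and only IC50 values were derived.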

[5] = Acid dissociation constant value for the compound was determined; type: ADME

## CCCCCCCOC(=O)CC(=O)CBr
[1]
  IC50: 2100 nM
[2]
  IC50: 1500 nM
[3]
  Ki: 550 nM

## CCCCCC[C@@H](C)OC(=O)CC(O)CBr (stereo partly drawn)
[2]
  IC50: > 100000 nM

## CCCCCC[C@@H](C)OC(=O)CC(=O)CCl
[2]
  IC50: 2900 nM
[4]
  IC50: 700 nM
[3]
  Ki: 1100 nM

## CCCCCCCCC(=O)CC(C)=O
[5]
  pKa: 9
[2]
  IC50: > 100000 nM

## CCCCCC[C@@H](C)OC(=O)CC(=O)CBr
[5]
  pKa: 8.5
[1]
  IC50: 3100 nM
[2]
  IC50: 2600 nM
[3]
  Ki: 800 nM

## CCCCCC[C@@H](C)OC(=O)CC(=O)CC
[2]
  IC50: > 100000 nM

## CCCCCC[C@@H](C)OC(=O)CC(=O)CCC
[2]
  IC50: > 100000 nM

## CCCCCC[C@H](C)OC(=O)CC(=O)CBr
[2]
  IC50: 4000 nM
[3]
  Ki: 1100 nM

## CCCCCCCC/C=C\CCCCOC(=O)CC(=O)CBr
[2]
  IC50: 600 nM
[4]
  IC50: 2500 nM
[3]
  Ki: 190 nM

## CCCCCC[C@H](C)OC(=O)CC(C)=O
[5]
  pKa: 10.5
[2]
  IC50: > 100000 nM

## CCCCCCCC/C=C\CCCCCCCC(=O)CBr
[2]
  IC50: 1000 nM
[4]
  IC50: 5300 nM
[3]
  Ki: 390 nM

## CCCCCCCC/C=C\CCCCCCCC(=O)C(F)(F)F
[2]
  IC50: 600 nM
[4]
  IC50: 9900 nM
[3]
  Ki: 250 nM
